Test results reported in ChEMBL document CHEMBL1255409, “In vitro activity of ceftaroline against 623 diverse strains of anaerobic bacteria” (2010).
Values after ≈ are worked out from the molar mass of the structure shown.

Key:
Bacteroides fragilis = assay: Antimicrobial activity against Bacteroides fragilis under anaerobic conditions after 44 hrs by CLSI-M11-47 protocol based agar dilution method; assay type: functional
Method in brief: (§1)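 Reference agar dilution per CLSI M11-A7 with plates made on test day. Clinical isolates were stored at −70°C in 20% skim milk, subcultured twice, and 48-h cell paste was suspended in brucella broth to 0.5 McFarland. About 10^5 CFU/spot was applied with a Steers replicator. Plates were incubated 44 h at 37°C anaerobically. MIC was the lowest concentration giving complete inhibition or marked growth reduction versus the drug-free control.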

Bacteroides caccae = assay: Antimicrobial activity against Bacteroides caccae under anaerobic conditions after 44 hrs by CLSI-M11-47 protocol based agar dilution method; assay type: functional; method in brief: as §1
[1] = test system: Parabacteroides distasonis; assay: Antimicrobial activity against Bacteroides distasonis under anaerobic conditions after 44 hrs by CLSI-M11-47 protocol based agar dilution method; assay type: functional; method in brief: as §1
Bacteroides uniformis = assay: Antimicrobial activity against Bacteroides uniformis under anaerobic conditions after 44 hrs by CLSI-M11-47 protocol based agar dilution method; assay type: functional; method in brief: as §1
Fusobacterium mortiferum = assay: Antimicrobial activity against Fusobacterium mortiferum under anaerobic conditions after 44 hrs by CLSI-M11-47 protocol based agar dilution method; assay type: functional; method in brief: as §1
Fusobacterium varium = assay: Antimicrobial activity against Fusobacterium varium under anaerobic conditions after 44 hrs by CLSI-M11-47 protocol based agar dilution method; assay type: functional
Method in brief: (§2)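 Clinical isolates were stored at −70°C in 20% skim milk and identified phenotypically or by partial 16S rRNA sequencing. Each strain was subcultured twice from frozen stock. Cell paste from 48-h cultures was suspended in brucella broth to a 0.5 McFarland standard. About 10^5 CFU per spot were applied by Steers replicator to agar dilution plates prepared on the day of testing. Plates were incubated 44 h at 37°C in an anaerobic chamber. MIC was taken as the lowest concentration giving complete inhibition or marked reduction of growth versus the drug-free control.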

Veillonella = assay: Antimicrobial activity against Veillonella spp. under anaerobic conditions after 44 hrs by CLSI-M11-47 protocol based agar dilution method; assay type: functional; method in brief: as §2
Anaerococcus prevotii = assay: Antimicrobial activity against Anaerococcus prevotii under anaerobic conditions after 44 hrs by CLSI-M11-47 protocol based agar dilution method; assay type: functional; method in brief: as §1
Parvimonas micra = assay: Antimicrobial activity against Parvimonas micra under anaerobic conditions after 44 hrs by CLSI-M11-47 protocol based agar dilution method; assay type: functional; method in brief: as §2
[2] = test system: Peptostreptococcus anaerobius; assay: Antimicrobial activity against Peptostreptococcus anaerobius under anaerobic conditions after 44 hrs by CLSI-M11-47 protocol based agar dilution method; assay type: functional; method in brief: as §2
[3] = test system: Peptostreptococcus stomatis; assay: Antimicrobial activity against Peptostreptococcus stomatis under anaerobic conditions after 44 hrs by CLSI-M11-47 protocol based agar dilution method; assay type: functional; method in brief: as §2
[4] = test system: Anaerococcus lactolyticus; assay: Antimicrobial activity against Anaerococcus lactolyticus under anaerobic conditions after 44 hrs by CLSI-M11-47 protocol based agar dilution method; assay type: functional; method in brief: as §1
Anaerococcus murdochii = assay: Antimicrobial activity against Anaerococcus murdochii under anaerobic conditions after 44 hrs by CLSI-M11-47 protocol based agar dilution method; assay type: functional; method in brief: as §1
Anaerococcus octavius = assay: Antimicrobial activity against Anaerococcus octavius under anaerobic conditions after 44 hrs by CLSI-M11-47 protocol based agar dilution method; assay type: functional; method in brief: as §1
Anaerococcus = assay: Antimicrobial activity against Anaerococcus sp. under anaerobic conditions after 44 hrs by CLSI-M11-47 protocol based agar dilution method; assay type: functional; method in brief: as §1
Gemella morbillorum = assay: Antimicrobial activity against Gemella morbillorum under anaerobic conditions after 44 hrs by CLSI-M11-47 protocol based agar dilution method; assay type: functional; method in brief: as §2
Peptoniphilus lacrimalis = assay: Antimicrobial activity against Peptoniphilus lacrimalis under anaerobic conditions after 44 hrs by CLSI-M11-47 protocol based agar dilution method; assay type: functional; method in brief: as §2
Actinomyces israelii = assay: Antimicrobial activity against Actinomyces israelii under anaerobic conditions after 44 hrs by CLSI-M11-47 protocol based agar dilution method; assay type: functional; method in brief: as §1
Schaalia meyeri = assay: Antimicrobial activity against Actinomyces meyeri under anaerobic conditions after 44 hrs by CLSI-M11-47 protocol based agar dilution method; assay type: functional; method in brief: as §1
[5] = test system: Actinomyces neuii subsp. anitratus; assay: Antimicrobial activity against Actinomyces neuii subsp. anitratus under anaerobic conditions after 44 hrs by CLSI-M11-47 protocol based agar dilution method; assay type: functional, Winkia neuii subsp. anitrata; conditions: Winkia neuii; method in brief: as §1
Propionibacterium avidum = assay: Antimicrobial activity against Propionibacterium avidum under anaerobic conditions after 44 hrs by CLSI-M11-47 protocol based agar dilution method; assay type: functional; conditions: Cutibacterium avidum; method in brief: as §2
Eggerthella lenta = assay: Antimicrobial activity against Eggerthella lenta under anaerobic conditions after 44 hrs by CLSI-M11-47 protocol based agar dilution method; assay type: functional; method in brief: as §1
Eubacterium saburreum = assay: Antimicrobial activity against Eubacterium saburreum under anaerobic conditions after 44 hrs by CLSI-M11-47 protocol based agar dilution method; assay type: functional; conditions: Lachnoanaerobaculum saburreum; method in brief: as §1
Mogibacterium timidum = assay: Antimicrobial activity against Mogibacterium timidum under anaerobic conditions after 44 hrs by CLSI-M11-47 protocol based agar dilution method; assay type: functional; method in brief: as §2
Lacticaseibacillus casei = assay: Antimicrobial activity against Lactobacillus casei under anaerobic conditions after 44 hrs by CLSI-M11-47 protocol based agar dilution method; assay type: functional; method in brief: as §2
Clostridium bolteae = assay: Antimicrobial activity against Clostridium bolteae under anaerobic conditions after 44 hrs by CLSI-M11-47 protocol based agar dilution method; assay type: functional; conditions: Enterocloster bolteae; method in brief: as §1
[6] = test system: Paraclostridium bifermentans; assay: Antimicrobial activity against Clostridium bifermentans under anaerobic conditions after 44 hrs by CLSI-M11-47 protocol based agar dilution method; assay type: functional; method in brief: as §1
Clostridium butyricum = assay: Antimicrobial activity against Clostridium butyricum under anaerobic conditions after 44 hrs by CLSI-M11-47 protocol based agar dilution method; assay type: functional
[7] = test system: Clostridium celerecrescens; assay: Antimicrobial activity against Clostridium celerecrescens under anaerobic conditions after 44 hrs by CLSI-M11-47 protocol based agar dilution method; assay type: functional; conditions: Lacrimispora celerecrescens; method in brief: as §1
Clostridium hylemonae = assay: Antimicrobial activity against Clostridium hylemonae under anaerobic conditions after 44 hrs by CLSI-M11-47 protocol based agar dilution method; assay type: functional; method in brief: as §1
Clostridium subterminale = assay: Antimicrobial activity against Clostridium subterminale under anaerobic conditions after 44 hrs by CLSI-M11-47 protocol based agar dilution method; assay type: functional; method in brief: as §1
Clostridium symbiosum = assay: Antimicrobial activity against Clostridium symbiosum under anaerobic conditions after 44 hrs by CLSI-M11-47 protocol based agar dilution method; assay type: functional; method in brief: as §1

With CCC[C@@H]1C[C@@H](C(=O)N[C@@H]([C@H]2O[C@H](SC)[C@H](O)[C@@H](O)[C@H]2O)[C@H](C)Cl)N(C)C1 [CLINDAMYCIN] the MIC50 (Bacteroides fragilis) was 1 µg/mL (≈ 2.35 µM), the MIC90 (Bacteroides fragilis) was 128 µg/mL (≈ 301 µM) and the MIC50 (Bacteroides caccae) was 4 µg/mL (≈ 9.41 µM). It also gave an MIC90 (Bacteroides caccae) of over 128 µg/mL, an MIC50 [1] of 4 µg/mL (≈ 9.41 µM) and an MIC90 [1] of over 128 µg/mL. It also gave an MIC50 (Bacteroides uniformis) of 4 µg/mL (≈ 9.41 µM), an MIC90 (Bacteroides uniformis) of over 128 µg/mL and an MIC50 (Fusobacterium mortiferum) of 0.06 µg/mL (≈ 0.141 µM). The MIC90 (Fusobacterium mortiferum) was 1 µg/mL (≈ 2.35 µM), the MIC50 (Fusobacterium varium) was 2 µg/mL (≈ 4.71 µM) and the MIC90 (Fusobacterium varium) was 4 µg/mL (≈ 9.41 µM). It also gave an MIC50 (Veillonella) of 0.125 µg/mL (≈ 0.294 µM), an MIC90 (Veillonella) of 128 µg/mL (≈ 301 µM) and an MIC50 (Anaerococcus prevotii) of 0.5 µg/mL (≈ 1.18 µM). It also gave an MIC90 (Anaerococcus prevotii) of 128 µg/mL (≈ 301 µM), an MIC50 (Parvimonas micra) of 0.25 µg/mL (≈ 0.588 µM) and an MIC90 (Parvimonas micra) of 16 µg/mL (≈ 37.6 µM). The MIC50 [2] was at most 0.03 µg/mL, the MIC90 [2] was 0.25 µg/mL (≈ 0.588 µM) and the MIC50 [3] was at most 0.03 µg/mL. The MIC90 [3] was 0.25 µg/mL (≈ 0.588 µM), the MIC50 [4] was 0.125 µg/mL (≈ 0.294 µM) and the MIC90 [4] was 64 µg/mL (≈ 151 µM). For the same compound, the MIC50 (Anaerococcus murdochii) was 0.125 µg/mL (≈ 0.294 µM), the MIC90 (Anaerococcus murdochii) was 64 µg/mL (≈ 151 µM) and the MIC50 (Anaerococcus octavius) was 0.125 µg/mL (≈ 0.294 µM). For the same compound, the MIC90 (Anaerococcus octavius) was 64 µg/mL (≈ 151 µM), the MIC50 (Anaerococcus) was 0.125 µg/mL (≈ 0.294 µM) and the MIC90 (Anaerococcus) was 64 µg/mL (≈ 151 µM). It also gave an MIC50 (Gemella morbillorum) of 0.125 µg/mL (≈ 0.294 µM), an MIC90 (Gemella morbillorum) of 64 µg/mL (≈ 151 µM) and an MIC50 (Peptoniphilus lacrimalis) of 0.125 µg/mL (≈ 0.294 µM). For the same compound, the MIC90 (Peptoniphilus lacrimalis) was 64 µg/mL (≈ 151 µM), the MIC50 (Actinomyces israelii) was 0.06 µg/mL (≈ 0.141 µM) and the MIC90 (Actinomyces israelii) was 128 µg/mL (≈ 301 µM). The MIC50 (Schaalia meyeri) was 0.06 µg/mL (≈ 0.141 µM), the MIC90 (Schaalia meyeri) was 128 µg/mL (≈ 301 µM) and the MIC50 [5] was 0.06 µg/mL (≈ 0.141 µM). For the same compound, the MIC90 [5] was 128 µg/mL (≈ 301 µM), the MIC50 (Propionibacterium avidum) was 0.25 µg/mL (≈ 0.588 µM) and the MIC90 (Propionibacterium avidum) was 0.25 µg/mL (≈ 0.588 µM). The MIC50 (Eggerthella lenta) was 0.5 µg/mL (≈ 1.18 µM), the MIC90 (Eggerthella lenta) was 2 µg/mL (≈ 4.71 µM) and the MIC50 (Eubacterium saburreum) was 0.06 µg/mL (≈ 0.141 µM). For the same compound, the MIC90 (Eubacterium saburreum) was 2 µg/mL (≈ 4.71 µM), the MIC50 (Mogibacterium timidum) was 0.06 µg/mL (≈ 0.141 µM) and the MIC90 (Mogibacterium timidum) was 2 µg/mL (≈ 4.71 µM). For the same compound, the MIC50 (Lacticaseibacillus casei) was 1 µg/mL (≈ 2.35 µM), the MIC90 (Lacticaseibacillus casei) was 2 µg/mL (≈ 4.71 µM) and the MIC50 (Clostridium bolteae) was 0.5 µg/mL (≈ 1.18 µM). It also gave an MIC90 (Clostridium bolteae) of 2 µg/mL (≈ 4.71 µM), an MIC50 [6] of 2 µg/mL (≈ 4.71 µM) and an MIC90 [6] of 128 µg/mL (≈ 301 µM). The MIC50 (Clostridium butyricum) was 2 µg/mL (≈ 4.71 µM), the MIC90 (Clostridium butyricum) was 128 µg/mL (≈ 301 µM) and the MIC50 [7] was 2 µg/mL (≈ 4.71 µM). For the same compound, the MIC90 [7] was 128 µg/mL (≈ 301 µM), the MIC50 (Clostridium hylemonae) was 2 µg/mL (≈ 4.71 µM) and the MIC90 (Clostridium hylemonae) was 128 µg/mL (≈ 301 µM). The MIC50 (Clostridium subterminale) was 2 µg/mL (≈ 4.71 µM), the MIC90 (Clostridium subterminale) was 128 µg/mL (≈ 301 µM) and the MIC50 (Clostridium symbiosum) was 2 µg/mL (≈ 4.71 µM). It also gave an MIC90 (Clostridium symbiosum) of 128 µg/mL (≈ 301 µM).
